# High-throughput results deposited in PubChem BioAssay by several laboratories.
# Shown are actives, neighbours in structure and some others; about 4.7% of the full set was active somewhere.
# RGS4 pot = RGS4 potentiation or activation; HEK293 M3R/inducible RGS4, carbachol calcium flux Fluo4; stronger effect = lower value; B-score at 10 µM; actives 0.92% (n = 310,000);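 active means B-score of the integrated calcium signal more than 4 SD below the library mean, with starting fluorescence not abnormally high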;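 further: negative B-score means reduced calcium response which marks RGS4 activation or potentiation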
#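 Assay system: Inducible-RGS4 HEK293 cells carrying M3 receptor | Schedule: Compound preincubation 20 min at room temperature before agonist | Signal: Kinetic calcium fluorescence imaging with Fluo4-AM dye, 2 µM | Read-out basis: B score from integrated fluorescence ratio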
# RGS4 block = inhibitors of human RGS4; HEK293 M3R/RGS4 inducible, Fluo-4 calcium flux; stronger effect = higher value; triggered by carbachol at its EC20; P49798; B-score at 10 µM; actives 0.45% (n = 310,000); AID 463165;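 active means B-score, a plate-corrected calcium signal, over three deviations above library mean, with baseline fluorescence within five deviations of library mean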;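 further: RGS4 expression induced by doxycycline in cells with stable M3 receptor; B-score is computed from the integrated fluorescence ratio over baseline after carbachol; higher B-score means a larger calcium signal and so more RGS4 inhibition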
# Target sequence (P49798 whole entry, looked up): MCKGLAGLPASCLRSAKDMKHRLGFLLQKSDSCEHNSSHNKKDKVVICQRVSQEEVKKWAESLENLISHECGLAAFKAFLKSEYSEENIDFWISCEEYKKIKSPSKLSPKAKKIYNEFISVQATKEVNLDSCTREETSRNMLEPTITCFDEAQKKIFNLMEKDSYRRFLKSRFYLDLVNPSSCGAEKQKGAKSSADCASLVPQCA
# MrgX1 antagonist = blocks BAM8-22 activation of human MrgX1 receptor; MRGX1-HEK293 calcium flux, Fluo-4, BAM8-22 antagonism; stronger effect = lower value; Q96LB2; B-score at 10 µM; actives 1.3% (n = 310,000);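 active means calcium-response B-score plate-corrected more than 3 library SD below zero, starting fluorescence within 5 deviations, no agonist response on first addition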;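 further: peak minus trough fluorescence over baseline after final BAM8-22 challenge near maximal dose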
# Target sequence (Q96LB2 whole entry, looked up): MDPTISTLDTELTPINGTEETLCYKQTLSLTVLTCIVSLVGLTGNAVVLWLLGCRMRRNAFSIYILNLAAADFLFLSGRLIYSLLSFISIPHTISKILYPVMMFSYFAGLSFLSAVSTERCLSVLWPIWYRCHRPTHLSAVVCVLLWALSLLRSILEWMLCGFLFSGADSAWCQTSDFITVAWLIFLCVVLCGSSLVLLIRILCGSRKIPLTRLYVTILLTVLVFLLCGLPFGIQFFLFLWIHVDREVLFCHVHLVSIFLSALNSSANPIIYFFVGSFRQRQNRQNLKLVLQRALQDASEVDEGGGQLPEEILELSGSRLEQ
# MrgX1 allo act = allosterically activates human MrgX1 receptor signaling; Q96LB2; MrgX1-HEK293, Fluo-4 calcium flux, FDSS; stronger effect = higher value; B-score at 10 µM; actives 0.63% (n = 310,000); AID 588675;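 active means plate-corrected calcium response at least 3 library SD above typical, normal starting fluorescence, not activating the receptor alone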;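 further: compound read alongside a low EC10 to EC30 dose of BAM8-22 agonist; peak minus trough fluorescence over baseline measured at the second addition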
# Cl transport mod = KCC2 (human) Cl- transport modulation; Q9H2X9; KCC2 cells, thallium flux FluoZin-2 fluorescence; B-score of Tl+ flux slope (higher = more flux/activation; lower = inhibition) at 10 µM; actives 2.2% (n = 190,000); AID 1456;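 active means thallium flux slope and its plate-corrected score both differing from the plate sample mean at a set confidence after two filtering rounds, in either direction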;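 further: slope of fluorescence scaled to starting intensity during 10 to 20 s after thallium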
# MrgX1 ag = human MrgX1 receptor agonism, primary screen. MrgX1-HEK293 cells, Fluo-4 calcium fluorescence, agonist mode; stronger effect = higher value. B-score at 10 µM. actives 0.44% (n = 310,000). AID 588627;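 active means calcium response B-score plate-corrected fluorescence ratio at least 3 library SD, with starting fluorescence B-score inside 5 SD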
#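 Test system: HEK293 cells stably expressing human MrgX1 receptor; amount: 15,000 cells per well; doses: compound delivered in addition one of three; times: overnight plating before 1 h dye loading; detection: Fluo-4 NW calcium-flux fluorescence, kinetic read; read-out basis: B-scored fluorescence response ratio; controls: positive and negative controls per plate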
# KCC2 secondary = KCC2 (human) modulation, secondary assay | shares compounds with Cl transport mod | actives 15% (n = 3,700) | HEK293-KCC2, thallium flux, FluoZin2 fluorescence; stronger effect = higher value | AID 1713 | normalised thallium flux (F/F0 slope) at 10 µM;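 active means thallium flux slope above the same plate's solvent-only control mean plus 3 SD; inconclusive means the two replicate wells disagree; inactive means no significant difference from solvent-only control wells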
# KCC2 bumet counter = bumetanide-insensitive thallium flux in KCC2 cells with ouabain, counter-screen. HEK293-KCC2 + bumetanide/ouabain, thallium flux FluoZin2; stronger effect = higher value. AID 1714. normalized thallium flux at 10 µM. shares compounds with Cl transport mod. actives 49% (n = 3,700);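 active means thallium entry rate above the same plate's blocked-transporter control wells by more than 3 SD; inconclusive means the two repeat wells disagree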;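 further: raw slope of fluorescence over initial fluorescence between 10 and 20 s after thallium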
# KCC2 secondary2 = KCC2 (human) modulation, second secondary assay; HEK293-KCC2, thallium flux FluoZin2 fluorescence; actives lie on both sides; F/F0 rise rate, 10–20 s post-thallium; actives 23% (n = 3,700); shares compounds with Cl transport mod; normalized thallium flux at 10 µM;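 active means thallium flux slope more than 3 SD above or below the plate's solvent-only control mean, mostly below; inconclusive means the two repeat wells disagreed; inactive means no significant shift from solvent-only controls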
# HEK293 Tl flux = acts in parental HEK cells, KCC2 counter-screen; shares compounds with Cl transport mod; actives 46% (n = 3,700); HEK293 parental cells, thallium flux FluoZin2, ouabain; baseline-ratio fluorescence slope, 10–20 s after thallium; thallium flux rate (normalised fluorescence) at 10 µM;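 active means thallium flux rate significantly above the same plate's solvent-only control wells, beyond their mean plus 3 SD; inconclusive means the two replicate wells gave conflicting results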
# KCC2 ouabain = modulates human KCC2 on retest with ouabain. raw Tl+ flux slope (below DMSO = inhibition, above = activation) at 10 µM. actives 48% (n = 3,700). AID 1717. HEK293-KCC2, thallium flux FluoZin2 fluorescence; bidirectional: low = inhibitor, high = activator. shares compounds with Cl transport mod;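 active means thallium flux slope beyond 3 SD from same-plate DMSO control mean in most replicates, usually higher, sometimes lower; inconclusive means repeat tests gave conflicting results; inactive means no significant difference from controls in most replicates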;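 further: slope of initial-normalized fluorescence between seconds 10 and 20 after thallium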
# HEK counter2 = parental HEK flux effect, counter-screen 2 | actives 33% (n = 3,700) | HEK293 parental, thallium flux FluoZin-2 fluorescence slope | thallium flux slope at 10 µM | shares compounds with Cl transport mod;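 active means thallium flux slope above the same plate's solvent-control mean plus 3 SD in both duplicate wells; inconclusive means duplicate wells that disagreed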;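 further: run without ouabain in cells lacking the KCC2 cotransporter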
# A number is an active result; – = inactive; ? = inconclusive; · = no result shown.
SMILES,RGS4 pot,RGS4 block,MrgX1 antagonist,MrgX1 allo act,Cl transport mod,MrgX1 ag,KCC2 secondary,KCC2 bumet counter,KCC2 secondary2,HEK293 Tl flux,KCC2 ouabain,HEK counter2
Cc1cc(CN(C)C(=O)CC2C(=O)NCCN2Cc2c(F)cccc2Cl)on1 (configuration not stated),–,–,–,–,7.87,–,–,–,–,–,–,–
N#C/C(=C\c1ccc(Sc2ccc(Cl)cc2)o1)c1nc2ccccc2[nH]1,·,·,–,–,–,–,·,·,·,·,·,·
O=C(CCl)Nc1cccc(Oc2cnccn2)c1,–,–,–,–,·,–,·,·,·,·,·,·
O=c1oc2ccccc2c(Nc2cccc3ccccc23)c1[N+](=O)[O-],–,–,–,–,-2.6,–,–,–,–,–,0.016,–
CCc1nnc(NC(=O)CSc2nnc(C(C)NC(=O)c3ccccc3)n2C)s1 (configuration not stated),–,–,–,–,·,–,·,·,·,·,·,·
CCc1ccc2oc(=O)cc(CN3CCOCC3)c2c1,–,–,–,–,–,–,·,·,·,·,·,·
O=C(NN=C1CCCCCCC1)c1ccc2ccccc2n1,–,–,–,–,23,–,–,0.038,?,0.026,0.035,0.021
Cc1ccc(-c2cc(Cc3ccccn3)c(=O)[nH]n2)cc1,–,–,–,–,–,–,–,0.0086,–,–,–,–
CCCCc1c(C)nc2cc(-c3ccco3)[nH]n2c1=O,–,–,–,–,4.5,–,–,0.014,–,0.013,?,0.015
CCOC(=O)N1CCN(C(=S)NC(=O)c2c(-c3c(Cl)cccc3Cl)noc2C)CC1,–,–,–,–,11,–,?,0.0326,?,0.018,0.0316,0.0188
O=C(O)c1ccc(C2CCCCC2)cn1,–,–,–,–,8.3,–,–,0.0089,–,–,–,–
COC(=O)c1ccc(Cl)c(NC(=O)CN(c2ccccc2)S(=O)(=O)c2ccc(OC)cc2)c1,–,–,–,–,-4.4,–,–,–,?,–,0.019,–
Cn1nnnc1N=N/C(=N/Nc1ccccc1)c1ccccc1,–,–,–,–,60,–,0.026,0.094,0.057,0.044,0.052,0.045
COc1ccc(-c2nnc(NC(=O)c3cc(Cl)ccc3Cl)o2)cc1,–,–,–,–,23,–,–,0.055,0.044,0.039,0.05,0.031
Cc1cc(CC(C)C)n(-c2nc3ccccc3c(=O)n2OCc2ccccc2)n1,–,–,–,–,5.1,–,–,0.023,–,0.011,0.052,0.012
O=C(c1ccc2c3n(nc2c1)-c1ccc(Cl)cc1CO3)N1CCCCC1,–,–,–,–,-2.2,–,–,–,?,–,?,–
